Measured values from ChEMBL document CHEMBL4422695, “Antiangiogenic Activity of Compounds Isolated from Anarrhinum pedatum” (2019).
Activity calls are given as the source filed them. The rule behind the calls is not given here.

What was measured:
Danio rerio = species on record: Danio rerio; assay: Antiangiogenic activity in wild type zebrafish 24 hrs post fertilization embryos assessed as reduction in blood vessel growth at 2 uM treated for 48 hrs by alkaline phosphatase assay relative to control; format: functional
Summary of the method: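 Wild-type zebrafish embryos from natural mating, raised at 28.5 °C; healthy embryos selected at 24 hpf, dechorionated, one per well in 100 μL embryo water with agent (2 μM) in DMSO 0.2% v/v, 10 per group, exposed 24–72 hpf. Ethanol-dehydrated, diethanolamine buffer (1 M, pH 9.8) washes, p-nitrophenyl phosphate 0.5 mg/mL 30 min RT, NaOH stop, OD 405 nm; percent of control, ≥3 repeats, t-test.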

Chorioallantoic membrane [1] = assay: Antiangiogenic activity in chicken fertilized egg chorioallantoic membrane at 2 uM after 48 hrs by stereomicroscopic analysis relative to control; format: functional, tissue-based; conditions: Gallus gallus
Summary of the method: (§1)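 Fertilized chicken eggs incubated at 37 °C, positioned horizontally and rotated; 1 cm2 window opened on day 4, malformed or dead embryos excluded. Test agents at 2 μM (100 μL/egg) or retinoic acid at 3 μM, in DMSO (0.2% v/v) in Tris buffer pH 7.4; ten eggs/group. Reincubated 2 days. CAM microvasculature imaged under stereomicroscope, standardized area quantified; percent of vehicle control, three repeats, t-test.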

Chorioallantoic membrane [2] = assay: Antiangiogenic activity in chicken fertilized egg chorioallantoic membrane assessed as appearance of less dense microvasculature at 2 uM after 48 hrs by stereomicroscopic analysis; format: functional, tissue-based; conditions: Gallus gallus; summary of the method: as §1
Chorioallantoic membrane [3] = assay: Antiangiogenic activity in chicken fertilized egg chorioallantoic membrane at 3 uM after 48 hrs by stereomicroscopic analysis relative to control; format: functional, tissue-based; conditions: Gallus gallus; summary of the method: as §1
Chorioallantoic membrane [4] = assay: Antiangiogenic activity in chicken fertilized egg chorioallantoic membrane assessed as reduction in capillary formation at 3 uM after 48 hrs by stereomicroscopic analysis; format: functional, tissue-based; conditions: Gallus gallus; summary of the method: as §1

Structure (SMILES) | Activity (Danio rerio) | Activity (Chorioallantoic membrane [1]) [%] | Activity (Chorioallantoic membrane [2]) | also measured
C/C(=C\CO)CC/C=C(\C)C(=O)O[C@@H]1[C@@H]2O[C@]2(C)[C@H]2[C@H](O[C@@H]3O[C@H](CO)[C@@H](O)[C@H](O)[C@H]3O)OC=C[C@@]12O | 48.33% | 29.6 | Active | 
C=C[C@@](C)(O)CC/C=C(\C)C(=O)OC[C@H]1O[C@@H](O[C@@H]2OC=C(C(=O)O[C@@H]3CO[C@](O)(CO)[C@@H](O)[C@@H]3O)[C@H]3CC[C@](C)(O)[C@@H]23)[C@H](O)[C@@H](O)[C@@H]1O | 72.72% | 21.5 | Active | 
C/C(=C\CO)CC/C=C(\C)C(=O)O[C@@H]1O[C@H](CO)[C@@H](O)[C@H](O)[C@H]1O | 79.82% |  |  | 
C=C[C@@](C)(O)CC/C=C(\C)C(=O)O[C@@H]1O[C@H](CO)[C@@H](O)[C@H](O)[C@H]1O | 56.98% | 29 | Active | 
CC1=C(/C=C/C(C)=C/C=C/C(C)=C/C(=O)O)C(C)(C)CCC1 |  |  |  | Activity (Chorioallantoic membrane [3]): 45%; Activity (Chorioallantoic membrane [4]): Active
C=C[C@@](C)(O)CC/C=C(\C)C(=O)O[C@@]12C=CO[C@@H](O[C@@H]3O[C@H](CO)[C@@H](O)[C@H](O)[C@H]3O)[C@@H]1[C@@]1(C)O[C@H]1[C@H]2OC(=O)/C(C)=C/CC/C(C)=C/CO | inactive |  |  | 
C/C(=C/CO)CC/C=C(\C)C(=O)OC[C@H]1O[C@@H](O[C@@H]2OC=C(C(=O)O[C@@H]3CO[C@](O)(CO)[C@@H](O)[C@@H]3O)[C@H]3CC[C@](C)(O)[C@@H]23)[C@H](O)[C@@H](O)[C@@H]1O | inactive |  |  | 
C/C(=C\CO)CC/C=C(\C)C(=O)OC[C@H]1OC(O)[C@H](O)[C@@H](O)[C@@H]1O (some centres not stated) | inactive |  |  | 
C/C(=C\CO[C@@H]1O[C@H](CO)[C@@H](O)[C@H](O)[C@H]1O)CC/C=C(\C)C(=O)O[C@@H]1O[C@H](CO)[C@@H](O)[C@H](O)[C@H]1O | inactive |  |  | 
COc1cc2c(cc1O)CC[C@@H]1[C@@H]2CC[C@]2(C)[C@@H](O)CC[C@@H]12 [2-METHOXYESTRADIOL] | 52% |  |  | 
C[C@]12O[C@H]1[C@@H](OC(=O)C=Cc1ccc(O)cc1)[C@]1(O)C=CO[C@@H](O[C@@H]3O[C@H](CO)[C@@H](O)[C@H](O)[C@H]3O)[C@@H]12 (mixture of isomers) | 77.38% |  |  | 
C[C@]12O[C@H]1[C@@H](O)[C@]1(O)C=CO[C@@H](O[C@@H]3O[C@H](CO)[C@@H](O)[C@H](O)[C@H]3O)[C@@H]12 [ANTIRRHINOSIDE] | 81% | 29.9 | Active | 
C/C(=C\CO)CC/C=C(\C)C(=O)O[C@@H]1[C@@H]2O[C@]2(C)[C@H]2[C@H](O[C@@H]3O[C@H](CO)[C@@H](O)[C@H](O)[C@H]3O)OC=C[C@@]12OC(=O)/C(C)=C/CC/C(C)=C/CO | inactive |  |  | 

Second part, led by results:

Activity (Danio rerio) | Structure (SMILES) | Activity (Chorioallantoic membrane [1]) [%] | Activity (Chorioallantoic membrane [2]) | also measured
inactive | C/C(=C\CO)CC/C=C(\C)C(=O)O[C@@H]1[C@@H]2O[C@]2(CO)[C@H]2[C@H](O[C@@H]3O[C@H](CO)[C@@H](O)[C@H](O)[C@H]3O)OC=C[C@@]12OC(=O)/C(C)=C/CC/C(C)=C/CO |  |  | 
inactive | C[C@]12O[C@H]1[C@@H](OC(=O)/C=C/c1ccccc1)[C@]1(O)C=CO[C@@H](O[C@@H]3O[C@H](CO)[C@@H](O)[C@H](O)[C@H]3O)[C@@H]12 | 23.9 | Active | 
inactive | C=C[C@@](C)(O)CC/C=C(\C)C(=O)O[C@@]12C=CO[C@@H](O[C@@H]3O[C@H](CO)[C@@H](O)[C@H](O)[C@H]3O)[C@@H]1[C@@]1(CO)O[C@H]1[C@H]2OC(=O)/C(C)=C/CC/C(C)=C/CO | 31.4 | Active | 
inactive | C[C@]1(O)CC[C@@H]2C(C(=O)O[C@@H]3CO[C@](O)(CO)[C@@H](O)[C@@H]3O)=CO[C@@H](O[C@@H]3O[C@H](COC(=O)C=Cc4ccc(O)cc4)[C@@H](O)[C@H](O)[C@H]3O)[C@@H]21 (mixture of isomers) |  |  | 
inactive | O=C(/C=C/c1ccccc1)OC[C@H]1O[C@@H](O[C@@H]2OC=C[C@@]3(O)[C@H](O)[C@@H]4O[C@]4(CO)[C@@H]23)[C@H](O)[C@@H](O)[C@@H]1O |  |  | 
inactive | C/C(=C\CO)CC/C=C(\C)C(=O)O[C@@H]1[C@@H]2O[C@]2(CO)[C@H]2[C@H](O[C@@H]3O[C@H](CO)[C@@H](O)[C@H](O)[C@H]3O)OC=C[C@@]12O |  |  | 
